# Compound activity deposited in PubChem by Sanford-Burnham Center for Chemical Genomics.
# FLuc stim CS: FLuc activators, initial screening, artefact control for FLuc-dependent activation tests, biochemical, ATPlite luminescence; ATPlite luciferase biochemical, 10 min; 0 = ATP-free wells, 1 = DMSO control; 200,000 tested, under 10 active; AID 1027, 2008; activation factor at 10 µM;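 active = luciferase activation factor, scaled between plate controls, of at least 2 with compound at 10 µM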
# Target sequence (P08659 whole entry, looked up): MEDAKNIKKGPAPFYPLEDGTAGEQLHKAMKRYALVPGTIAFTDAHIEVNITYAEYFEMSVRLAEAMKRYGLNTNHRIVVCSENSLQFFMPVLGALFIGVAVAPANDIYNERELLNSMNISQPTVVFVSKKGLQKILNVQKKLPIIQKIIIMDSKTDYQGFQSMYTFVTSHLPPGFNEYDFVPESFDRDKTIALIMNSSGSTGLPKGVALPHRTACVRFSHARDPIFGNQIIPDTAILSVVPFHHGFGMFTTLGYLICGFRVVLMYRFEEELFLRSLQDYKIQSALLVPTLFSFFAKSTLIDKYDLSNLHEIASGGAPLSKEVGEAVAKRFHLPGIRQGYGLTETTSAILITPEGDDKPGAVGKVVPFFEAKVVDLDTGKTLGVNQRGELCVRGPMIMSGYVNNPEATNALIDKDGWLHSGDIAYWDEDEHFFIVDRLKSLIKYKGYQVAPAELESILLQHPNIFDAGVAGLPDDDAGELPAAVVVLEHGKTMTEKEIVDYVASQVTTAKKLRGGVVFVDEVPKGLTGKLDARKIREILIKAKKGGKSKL
#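 test system = cell-free luciferase reagent | medium = PBS as buffer for the ATP substrate | dosing = test compounds dosed from 2 mM stocks in 100% DMSO | incubation = 10 min at ambient temperature | detection = luminescence measurement of luciferase light output | benchmarks = low control with PBS replacing ATP, high control enzyme plus ATP without compound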
# PPC-1+TRAIL kill: compounds killing PPC-1 cancer cells with TRAIL present, primary screen, TRAIL potentiator project, ATPLite luminescence, uHTS; PPC-1 cells + TRAIL, ATPLite viability luminescence; actives 0.41% (n = 220,000); AID 1443, 2008; cell killing (% activity), % at 4 µM or 5 µM;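 active = cell killing above 50% in the first pass at 4 µM, then a duplicate retest at 5 µM averaging 50% or more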;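 note: plate controls were cells with TRAIL plus DMSO for no effect and medium-only wells lacking cells for full effect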
# TRAIL sens C8: viability loss with TRAIL in NB7+C8 cells, primary screen, TRAIL sensitizer project, cell-based, ATPlite luminescence; inhibition (viability loss, TRAIL sensitization), % at 10 µM; actives 1% (n = 360,000);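 active = compounds causing at least 50% loss of cell viability in the single-dose screen, relative to plate controls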
# FLuc inhib CS: firefly luciferase enzyme inhibitors, primary screen, artefact control for luciferase-based inhibitor screens, biochemical, luminescence, ATPLite. Luciferin 4-monooxygenase (Photinus pyralis), P08659. 10 min. inhibition, % at 10 µM. actives 1.5% (n = 200,000);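 active = inhibition above about 50% when tested at 10 µM, limit read from the data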
# * = called active by the depositor; . = not tested or not shown. Sampled rows, rich in hits. Any-hit rate of the full collection: about 1.5%.
SMILES,FLuc stim CS,PPC-1+TRAIL kill,TRAIL sens C8,FLuc inhib CS
O=C(O/N=C1\CCS(=O)(=O)c2sccc21)c1ccc(F)cc1,0.9,14,-4,6
CCc1[nH]nc2c1C(c1cccc(OC(=O)N3CCOCC3)c1)C(C#N)=C(N)O2 (centres undefined),1.1,14,19,-6
O=C(O)COc1ccc2c(c1)O/C(=C\c1cccs1)C2=O,.,13,4,.
CCc1ccccc1NC(=O)CN(C)C(=O)CN1C(=O)NC2(CCCCCC2)C1=O,1,24,-6,-5
Brc1cc2c(cc1/C=N/Nc1nc3ccccc3s1)OCO2,1,8,0,-2
COc1ccc(Nc2cccccc2=O)cc1,1,7,0,4
Cc1ccsc1C(=O)Nc1nc2ccccc2[nH]1,.,41,60*,.
COc1ccc(CCNC(=O)c2cccc(S(=O)(=O)N3CCCC3)c2)cc1OC,.,.,1,.
OC[C@@H]1[C@@H](c2ccccc2)C(c2ccc(F)cc2)=NN1c1ccccc1,.,.,12,.
CN1CCN(c2ccc(NC(=O)c3cc4ccccc4o3)cc2)CC1,.,.,29,.
CCOc1ccc(NC2=CC(=O)C(=O)c3ccccc32)cc1,.,.,74*,.
C/C(=N\NC(=O)c1csc(C)c1C)c1ccco1,0.2,41,55*,79*
Cc1cccc2cc(-c3nc4ccc(C(=O)O)cc4[nH]3)c(=O)oc12,.,.,54*,.
C[C@@H]1CN([C@H](C)CO)C(=O)CCCn2nncc2CO[C@@H]1CN(C)S(=O)(=O)c1ccc(Oc2ccccc2)cc1,.,.,-1,.
N#CC1=C(Nc2ccccc2)SC=C(c2ccccc2)N=C1N1CCOCC1,1,19,7,2
CC(=O)c1c(C)oc2c1C(=O)c1ccccc1C2=O,1.1,8,39,-10
Cc1ccccc1C(=O)Nc1nnc(SCC(=O)NC2CC2)s1,.,.,53*,.
O=C(Nc1ccon1)c1cc2c(s1)CCCC2,0.3,32,36,70*
CC(C)Oc1cccc(C(=O)C2CCCN(Cc3cccn3-c3cccnc3)C2)c1 (centres undefined),.,-10,12,.
Cc1ccc(C(=O)NCCc2csc(C)n2)cc1,0.4,39,39,58*
CN(C)c1ccc(C(=S)Nc2ccccc2)cc1,0.4,35,43,56*
Cc1ccc(-c2nc(N)s[n+]2-c2ccccc2)cc1,0.2,17,22,80*
COc1ccc(C(=O)CC(=O)c2ccccc2O)cc1,.,.,5,.
Cc1ccc(O)c(NC(=O)c2noc3c2CCCCC3)c1,0.3,45,11,65*
CC(=O)NC1C(=O)N=C(SCC(=O)NCc2ccccc2)NC1=O (centres undefined),1.1,11,-1,-5
SMILES,FLuc stim CS,PPC-1+TRAIL kill,TRAIL sens C8,FLuc inhib CS
COc1ccc(N(Cc2cc(=O)[nH]c3ccccc23)C(=O)CCl)cc1,.,.,96*,.
N/C(=N\OC(=O)c1ccc(F)cc1)c1ccccc1,0,6,1,97*
O=C1C(Cl)=C(Nc2ccccc2)C(=O)c2ccccc21,1,16,88*,-1
COC1=Nc2ccccc2/C=C\c2ccccc21,.,.,-5,.
Cc1cc(C)nc(Nc2n[nH]c(-c3ccc(N)cc3)n2)n1,0.6,22,16,37
COC(=O)c1ccc(-c2ccc(Cl)cc2)nc1C,0.5,17,46,50*
Cc1ccc2c(c1)NC(=O)c1cccc([N+](=O)[O-])c1CO2,1.1,1,.,-9
COc1cccc(N2CCN(c3ncnc4c3cnn4-c3ccc(C)cc3C)CC2)c1,1,21,93*,-4
O=C(NC(=S)Nc1ccccn1)c1cncc(Br)c1,0.4,12,10,64*
O=C(NNc1nc(=O)c2cccnc2s1)c1ccccc1O,0.8,24,53*,18
N#Cc1ccccc1OCC(=O)N1CC(=O)Nc2ccccc21,.,.,4,.
N#C/C(=C\c1ccccc1OCc1ccc(C(=O)O)cc1)c1ccccc1,1.1,-1,-4,-5
Cc1ccc2nc(C)cc(C(=O)OCC(=O)c3ccc(Cl)c([N+](=O)[O-])c3)c2c1,1,-19,25,-1
CCCOc1ccc(CCC(=O)N/N=C/c2ccc([N+](=O)[O-])o2)cc1,.,2,-3,.
COc1cccc(/C=N/c2oc(-c3ccccc3)cc2C#N)c1O,0.9,10,2,10
O=S(=O)(NNc1ccc(F)cc1F)c1cccc(Cl)c1,.,.,0,.
O=C(N/N=C/c1cc(Br)ccc1O)c1ccccc1Cl,0.9,43,56*,8
O=C(Cc1csc(N2CCOCC2)n1)N/N=C/c1ccc(Cl)cc1Cl,1,16,6,-4
O=C(Nc1cc2c(cc1Cl)OCCCO2)c1ccco1,0.9,2,-12,15
COc1ccc(Cl)cc1C(=O)Nc1nc2ccccc2[nH]1,.,.,81*,.
CCC(=O)N1CCc2cc(S(=O)(=O)NC(C(=O)NCc3ccc(C)cc3)C(C)C)ccc21 (centres undefined),1.1,20,2,-11
CN(C)/C=C1\C(=O)NN=C1c1ccccc1,1,8,-2,-4
CCc1nnc(NC(=O)c2nc(Cl)ccc2Cl)s1,.,.,4,.
COc1c(/C=N/NC(=O)c2ccccc2O)c(CCN(C)C(C)=O)cc2c1OCO2,0.2,18,-1,85*
CCOc1ccc(NC(=S)NC(=O)c2ccco2)cc1,.,26,-1,.
O=C(O)COc1ccc(/C=N/Nc2nc(Nc3ccccc3)nc(N3CCCCC3)n2)cc1,0.5,18,23,55*
CCOc1ccc(-c2cc(C(=O)N/N=C(\C)c3cccnc3)c3ccccc3n2)cc1,.,.,68*,.
O=[N+]([O-])c1cc(Cl)ccc1-c1nc(-c2ccccc2)no1,0.3,27,47,67*
Nc1ccc2nc(-c3ccc(Cl)cc3)[nH]c2c1,0.2,45,28,75*
C#CCOCCOCCOCCNc1nc(N2CCN(C(=O)CCCCCCCCCCNC(=O)Cn3cc(CCCCCN)nn3)CC2)nc(N2CCN(C(=O)CCCCCCCCCCNC(=O)[C@H]([C@@H](C)CC)n3cc(CCCCCN)nn3)CC2)n1,.,.,75*,.
